The record followed here is PubChem BioAssay AID1230 (PCMD, 2008).

The campaign covered roughly 210,000 compounds. About 220 (0.1%) were called active. This is one part of a sample in which actives are shown more often than they occur.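 How the source made its calls: active means signal enhancement of 30% or more; inactive means the rest.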

This assay deals with E3 ubiquitin-protein ligase Mdm2 (Homo sapiens) (UniProt Q00987). Put plainly: increase of MDM2 autoubiquitination reporter luminescence – cell-based, 1536-well, MDM2 E3 ligase inhibitor project, primary screen (AID 1230).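 Further: luminescence tracks abundance of the self-degrading MDM2-luciferase fusion protein; higher signal means inhibition of MDM2 E3 ligase activity.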 To be noted: cell-based MDM2 ubiquitination luciferase reporter, 2 h; at 5 µM; hits give high values; 0 = plate control, 100 = twice control, blank-subtracted. A digest of the protocol: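 Assay system: stable mammalian line carrying autodegrading MDM2–luciferase fusion reporter; Input: 2000 cells in each well; Compound dosing: single-point 5 µM; Schedule: 2 h compound exposure at 37 °C; Signal: SteadyLite luciferase luminescence after 15 min room-temperature reagent incubation; Evaluation: % luminescence enhancement versus blank-corrected plate control mean; Benchmarks: plate controls and plate blanks.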
Chain of E3 ubiquitin-protein ligase Mdm2 (Homo sapiens) (Q00987 whole entry, looked up, the tested form may be a part): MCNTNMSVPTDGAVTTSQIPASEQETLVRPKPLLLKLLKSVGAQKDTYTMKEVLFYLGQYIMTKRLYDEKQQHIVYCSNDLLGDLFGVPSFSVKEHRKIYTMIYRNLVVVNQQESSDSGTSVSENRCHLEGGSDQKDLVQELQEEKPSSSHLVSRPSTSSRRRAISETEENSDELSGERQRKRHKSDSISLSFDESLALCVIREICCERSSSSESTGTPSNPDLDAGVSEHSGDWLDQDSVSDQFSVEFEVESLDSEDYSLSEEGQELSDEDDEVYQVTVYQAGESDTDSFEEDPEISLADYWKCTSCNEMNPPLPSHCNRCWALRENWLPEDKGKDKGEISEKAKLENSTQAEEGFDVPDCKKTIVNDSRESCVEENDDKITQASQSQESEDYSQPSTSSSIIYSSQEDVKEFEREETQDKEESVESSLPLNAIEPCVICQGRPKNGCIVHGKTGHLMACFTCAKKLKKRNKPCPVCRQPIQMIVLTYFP
Background: A reporter such as luciferase makes a cellular process visible.
Take `OC(c1nnc(-c2ccccc2)o1)c1cccs1` (stereo not drawn): the signal enhancement was 31.9% (active).

As for `CSc1sc(C(=O)NC(=O)NCc2cccnc2)c(C)c1-c1ccon1`, the signal enhancement was -12.8% (inactive).

On to `CCOC(=O)CC1C(=O)NCCN1c1nc2c(C)cccn2c(=O)c1/C=C1\SC(=S)N(C(C)CC)C1=O` (stereo not drawn), for which the signal enhancement is -24.8% (inactive).

On to `O=C(NCCCn1ccnc1)C(=O)NCC1OCCN1S(=O)(=O)c1cc(F)ccc1F` (stereo not drawn), for which the signal enhancement was -1.11% (inactive).

Take `C/C=C\C=C\C(=O)N1CC2(CC(c3cccc(NC(=O)/C(C)=C\C)c3)=NO2)C[C@H]1C(N)=O` (stereo partly drawn): the signal enhancement is -14.1% (inactive).

In the case of `O=C(CSc1nnnn1-c1ccc(O)cc1)c1ccc(F)cc1`, the signal enhancement was -12.1% (inactive).

For the compound `N#CCC(=O)N/N=C/c1cn(Cc2ccc3ccccc3c2)c2ccccc12`, the signal enhancement was -6.67% (inactive).

As to `C/C(=N\NC(N)=S)c1ccncc1`, the signal enhancement is -0.15% (inactive).

Turning to `C/C(=N\NC(=O)c1cccnc1)c1ccc(-c2ccccc2)cc1`, the signal enhancement is -9.97% (inactive).

On to `COc1ccc(C(=O)Nc2ccc(NC(=O)C(C)C)nc2)cc1`, for which the signal enhancement was -20.6% (inactive).

Take `COc1ccccc1CNC(=O)Cn1c(=O)oc2cc(Cl)ccc21`: the signal enhancement was -8.67% (inactive).

Take `COc1cc(C(CCN2CCN(c3ccccc3)CC2)c2c(OC)cc(OC)c3ccc(=O)oc23)cc(OC)c1OC` (stereo not drawn): the signal enhancement was 17.2% (inactive).

`O=C(NC(=O)c1cc(OCC(F)(F)F)ccc1OCC(F)(F)F)Nc1ccccc1`: the signal enhancement was -3.24% (inactive).

Regarding `O=c1cc(CCl)nc2scc(-c3ccccc3)n12`, the signal enhancement was -0.33% (inactive).

As to `Cn1cnc([N+](=O)[O-])c1Sc1n[nH]c(N)n1`, the signal enhancement is -5.56% (inactive).

Turning to `COc1ccc(COCCN2CCN(S(=O)(=O)c3ccccc3)CCC2=O)cc1`, the signal enhancement was 16.8% (inactive).

On to `Clc1ccc(C[n+]2cc(-c3ccc(Cl)cc3)n3c2CCC3)cc1`, for which the signal enhancement is -12.4% (inactive).

For the compound `CCC(C)(C)NC(=O)C(c1ccc(O)cc1)N(C(=O)Cn1nnc2ccccc21)c1ccc(NC(C)=O)cc1` (stereo not drawn), the signal enhancement is -11.7% (inactive).

In the case of `O=C1N=C(N2CCc3ccccc3C2)S/C1=C\c1ccc(O)cc1`, the signal enhancement is -10.4% (inactive).

`Cc1cc(OC(=O)c2ccccc2)c([N+](=O)[O-])c(=O)[nH]1`: the signal enhancement is 39.8% (active).

As to `CC(C)C[C@H](CO)Nc1nc(N(C)c2cccc(Cl)c2)c2ncn(C(C)C)c2n1`, the signal enhancement was 10% (inactive).

Regarding `Cc1c(C(=O)N(Cc2ccccc2)Cc2cccnc2)cnn1-c1ccc(F)cc1`, the signal enhancement was -11.7% (inactive).

`N#Cc1ccc(Oc2ccc(C(F)(F)F)cc2NC(=O)c2ccc(F)cc2)cc1`: the signal enhancement was -13.7% (inactive).

With `CS(=O)(=O)c1ccc2nnn(OCC(=O)Nc3cccc(C#N)c3)c2c1`, the signal enhancement was -16.9% (inactive).

With `COc1ccc(OC)c(NC(=O)N[C@H](Cc2ccccc2)C(=O)NN)c1`, the signal enhancement was -4.05% (inactive).

Regarding `Cc1nc(SCC(=O)c2ccccc2)c([N+](=O)[O-])[nH]1`, the signal enhancement was -9.82% (inactive).

Consider `CCCN(c1ccc(C)cc1)c1nc(=O)c2cccnc2s1`, for which the signal enhancement was -10% (inactive).

Regarding `Cn1nnc2cc(C(=O)NCCC3=CCCCC3)ccc21`, the signal enhancement was -41.3% (inactive).

For `Oc1c(CN2CCN(c3ccc(F)cc3)CC2)cc(Cl)c2cccnc12`, the signal enhancement is 9.75% (inactive).

Regarding `Cc1cc([N+](=O)[O-])nn1Cc1ccc(F)cc1`, the signal enhancement is -10.9% (inactive).

Take `O=C(CCC(=O)OCc1ccc(Cl)cc1)Nc1ccccc1`: the signal enhancement was -8.79% (inactive).

Regarding `Cc1noc(C)c1-c1nc(CSc2ccc(Cl)cc2)no1`, the signal enhancement was -16.2% (inactive).

Regarding `O=C(N/N=C/c1ccccn1)c1cccnc1`, the signal enhancement was -13% (inactive).

Consider `CCCc1nc2oc3c(=O)[nH]cnc3c2c2c1COC(C)(C)C2`, for which the signal enhancement was 1.7% (inactive).

Turning to `O=C1CCCCC1C(=O)c1ccccc1` (stereo not drawn), the signal enhancement is -74.7% (inactive).

Consider `COc1ccc(NC(=O)C2=C(C)NC(=O)NC2c2ccccc2[N+](=O)[O-])cc1` (stereo not drawn), for which the signal enhancement was -9.62% (inactive).

Regarding `c1csc(-c2nnc(COc3ncnc4sccc34)o2)c1`, the signal enhancement was -10.9% (inactive).

With `C=CCC1(C#N)C(=S)NC(C)=C(C(=O)OCC)C1c1ccccc1` (stereo not drawn), the signal enhancement was 9.19% (inactive).

On to `CCc1ccccc1N1CN(Cc2ccco2)CNC1=S`, for which the signal enhancement was 2.19% (inactive).

`CCOC(=O)C(=CNNc1ccsc1C(=O)OC)C(=O)OCC`: the signal enhancement was -27.3% (inactive).

Turning to `Cc1nnc(C)c2c(C)n(N)c(C)c12`, the signal enhancement was -11.1% (inactive).

On to `CCOC(=O)Cn1nnnc1C`, for which the signal enhancement is 38.2% (active).

In the case of `O=C(CNCc1ccc(Cl)cc1)Nc1cccc(C(=O)O)c1`, the signal enhancement is 35.7% (active).

As to `COc1ccc(CNC(=O)C(Cc2ccccc2)n2cccc2)cc1` (stereo not drawn), the signal enhancement is -4.92% (inactive).

For `CNC(=S)NNC(=O)c1oc2nc(-c3ccccc3)cc(-c3ccco3)c2c1N`, the signal enhancement is -16.3% (inactive).

As for `O=C(Nc1ccc(N2CCOCC2)nc1)c1c(F)cccc1F`, the signal enhancement is -15% (inactive).

On to `Cc1nc(/N=C(\N)NC(=O)NC2CCCCC2)nc2ccccc12`, for which the signal enhancement is -4.72% (inactive).

For the compound `CCC/C(C)=N\Nc1nc2c(c(=O)n(C)c(=O)n2C)n1C`, the signal enhancement is -9.83% (inactive).

In the case of `COc1ccc(/C=C/C(=O)Nc2ccc3c(c2)OCCO3)cc1OC`, the signal enhancement is -7.44% (inactive).

Regarding `COC(=O)C1=C(N)Oc2cc(C)[nH]c(=O)c2C1c1ccc(Cl)cc1` (stereo not drawn), the signal enhancement is -10.2% (inactive).

For `COc1ccc(CCNC(=O)C2CC3Cn4c(nc5cc(C)c(C)cc54)C3N2C)cc1` (stereo not drawn), the signal enhancement is 13% (inactive).

As to `Clc1ccc(-c2cc(-c3ccccn3)on2)c(Cl)c1`, the signal enhancement was -77.9% (inactive).

For the compound `COC(=O)/C=C(\Oc1ccccc1)C1(O)CCCCC1`, the signal enhancement was -12% (inactive).

On to `CCn1c(SCC(=O)N/N=C/c2ccncc2)nc2ccccc21`, for which the signal enhancement is -15.7% (inactive).

As for `COc1ccc(/C=C/C(=O)Nc2ccc(C34CC5CC(CC(O)(C5)C3)C4)cc2)cc1OC`, the signal enhancement is 45.6% (active).

`Fc1ccc(Nc2nnns2)cc1`: the signal enhancement was -6.61% (inactive).

Regarding `O=C(CCc1ccccc1)NNc1ccc(F)cc1`, the signal enhancement is -12.4% (inactive).

With `COc1ccc(/C=N/NS(=O)(=O)c2ccc(NC(C)=O)cc2)cc1`, the signal enhancement was -14.4% (inactive).

With `Oc1c(Br)cc(/C=N/NC(=S)NCC2CCCO2)cc1Br` (stereo not drawn), the signal enhancement was -4.26% (inactive).

Take `CC(=O)Nc1ccc(OCC(=O)NCc2ccc(C)cc2)cc1`: the signal enhancement was -12.3% (inactive).

Take `COc1c(N2CCN(C(=S)Nc3ccccc3F)C(C)C2)c(F)cc2c(=O)c(C(=O)O)cn(C3CC3)c12` (stereo not drawn): the signal enhancement is 0.25% (inactive).

In the case of `Cn1c2ccc(F)cc2c2nnc(NN)nc21`, the signal enhancement is -2.02% (inactive).

For `Cc1cc(C)nc(SCc2cn3c(C)cc(C)nc3n2)n1`, the signal enhancement was -13.6% (inactive).
